Assay results taken from ChEMBL document CHEMBL2169805, “The discovery of CCR3/H1 dual antagonists with reduced hERG risk” (Bioorg Med Chem Lett, 2012).
Converted amounts (≈) assume the structure as drawn.

Key:
[1] = Volume of distribution at steady state in Sprague-Dawley rat at 1 mg/kg, iv; type: ADME, organism-based; set-up: dose 1 mg/kg, route intravenous; conditions: in vivo, read-out: Vdss
How it was run: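 Male Sprague-Dawley rats given a single iv dose, nominal 1 mg/kg, […] in DMA:PEG400:H2O (2:2:1).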

[2] = target: T1, C-C chemokine receptor type 3 (Homo sapiens, UniProt P51677); test: Binding affinity to human CCR3 receptor expressed in CHOK1 cells by radioligand displacement assay; type: cell-based, CHO-K1
T1 sequence (P51677 whole entry): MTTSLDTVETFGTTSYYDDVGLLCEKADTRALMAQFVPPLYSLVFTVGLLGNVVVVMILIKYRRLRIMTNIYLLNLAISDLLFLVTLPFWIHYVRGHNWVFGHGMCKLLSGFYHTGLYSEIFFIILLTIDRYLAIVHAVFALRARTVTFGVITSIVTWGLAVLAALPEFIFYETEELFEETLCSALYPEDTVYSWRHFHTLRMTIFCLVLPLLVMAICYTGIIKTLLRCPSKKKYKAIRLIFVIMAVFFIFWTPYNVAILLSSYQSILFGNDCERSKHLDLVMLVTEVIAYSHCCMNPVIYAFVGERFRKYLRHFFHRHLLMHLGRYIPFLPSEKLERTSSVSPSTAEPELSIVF

[3] = target: T2, Voltage-gated inwardly rectifying potassium channel KCNH2 (Homo sapiens, UniProt Q12809)
[4] = Half life in Sprague-Dawley rat at 1 mg/kg, iv; type: ADME, organism-based; set-up: dose 1 mg/kg, route intravenous; conditions: in vivo
[5] = target: Histamine H1 receptor (Homo sapiens, UniProt P35367); test: Displacement of [3H]pyrilamine from human H1 receptor expressed in CHOK1 cells; type: cell-based, CHO-K1
[6] = Clearance in Sprague-Dawley rat at 1 mg/kg, iv; type: ADME, organism-based; set-up: dose 1 mg/kg, route intravenous; conditions: in vivo
[7] = Oral bioavailability in Sprague-Dawley rat at 1 mg/kg administered using 0.1%tween-1%CMC as vehicle; type: ADME, organism-based; conditions: in vivo
[8] = target: T2, Voltage-gated inwardly rectifying potassium channel KCNH2; test: Inhibition of human ERG expressed in CHO cells by IonworksHT assay; type: cell-based
[9] = Oral bioavailability in rat; type: ADME, organism-based; conditions: in vivo
[10] = Solubility of the compound at pH 7.4; type: physicochemical; conditions: buffer
[11] = target: hERG (KCNH2) (Homo sapiens, UniProt Q12809); test: Inhibition of human ERG expressed in HEK293 cells at 10 uM by electrophysiological ion flux assay; type: cell-based; conditions: HEK293 cells expressing human ERG
[12] = Oral bioavailability in dog at 1 mg/kg administered using 0.1%tween-1%CMC as vehicle; type: ADME, organism-based, Canis lupus familiaris; conditions: in vivo
[13] = Oral bioavailability in Sprague-Dawley rat at 1 mg/kg administered using cyclodextrin-meglumine as vehicle; type: ADME, organism-based; conditions: in vivo

T2 sequence (Q12809 whole entry): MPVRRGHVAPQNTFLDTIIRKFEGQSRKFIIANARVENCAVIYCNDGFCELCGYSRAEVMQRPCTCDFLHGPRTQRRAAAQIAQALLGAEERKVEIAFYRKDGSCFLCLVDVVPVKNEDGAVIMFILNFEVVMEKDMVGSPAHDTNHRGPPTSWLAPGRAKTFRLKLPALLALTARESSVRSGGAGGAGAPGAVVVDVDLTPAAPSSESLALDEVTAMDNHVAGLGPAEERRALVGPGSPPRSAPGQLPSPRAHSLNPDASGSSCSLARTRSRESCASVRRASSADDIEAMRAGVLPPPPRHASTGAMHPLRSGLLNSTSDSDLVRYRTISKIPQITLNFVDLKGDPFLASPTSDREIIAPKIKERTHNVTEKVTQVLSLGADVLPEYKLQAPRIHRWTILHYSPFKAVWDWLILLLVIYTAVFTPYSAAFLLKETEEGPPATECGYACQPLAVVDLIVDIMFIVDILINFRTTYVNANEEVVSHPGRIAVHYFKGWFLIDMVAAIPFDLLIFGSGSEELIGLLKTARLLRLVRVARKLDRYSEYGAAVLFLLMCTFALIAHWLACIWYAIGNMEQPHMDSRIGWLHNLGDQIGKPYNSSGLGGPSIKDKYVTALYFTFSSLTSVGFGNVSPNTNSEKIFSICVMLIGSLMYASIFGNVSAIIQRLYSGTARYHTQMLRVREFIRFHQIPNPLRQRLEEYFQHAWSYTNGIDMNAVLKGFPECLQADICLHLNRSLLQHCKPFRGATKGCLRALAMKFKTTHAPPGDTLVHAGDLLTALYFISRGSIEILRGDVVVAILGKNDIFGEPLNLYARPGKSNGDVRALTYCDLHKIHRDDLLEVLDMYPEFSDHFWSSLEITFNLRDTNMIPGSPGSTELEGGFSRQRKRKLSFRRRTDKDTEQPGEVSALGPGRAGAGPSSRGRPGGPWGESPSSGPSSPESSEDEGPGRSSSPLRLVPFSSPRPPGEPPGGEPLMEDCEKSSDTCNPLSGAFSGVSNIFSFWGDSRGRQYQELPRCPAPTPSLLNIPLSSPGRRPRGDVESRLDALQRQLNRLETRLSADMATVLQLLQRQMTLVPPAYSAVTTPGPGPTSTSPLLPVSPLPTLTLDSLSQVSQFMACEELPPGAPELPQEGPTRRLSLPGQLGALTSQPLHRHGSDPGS
Chain of Histamine H1 receptor (P35367 whole entry): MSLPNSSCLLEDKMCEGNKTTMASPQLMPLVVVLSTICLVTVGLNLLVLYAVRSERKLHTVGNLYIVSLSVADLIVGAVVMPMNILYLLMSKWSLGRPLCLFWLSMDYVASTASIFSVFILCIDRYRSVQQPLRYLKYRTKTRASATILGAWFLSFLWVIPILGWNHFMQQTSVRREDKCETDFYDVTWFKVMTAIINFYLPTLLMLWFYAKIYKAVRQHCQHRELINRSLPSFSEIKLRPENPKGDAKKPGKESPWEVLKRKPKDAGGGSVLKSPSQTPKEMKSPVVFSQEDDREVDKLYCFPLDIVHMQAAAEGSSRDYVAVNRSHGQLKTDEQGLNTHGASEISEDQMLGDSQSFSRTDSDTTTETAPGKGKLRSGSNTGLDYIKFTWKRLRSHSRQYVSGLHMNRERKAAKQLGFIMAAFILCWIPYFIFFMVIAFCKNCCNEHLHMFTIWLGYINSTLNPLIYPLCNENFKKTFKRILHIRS
Chain of hERG (KCNH2) (Q12809 whole entry): as the sequence (Q12809 whole entry) above

Ki [2] [nM] | Ki [5] [nM] | SMILES | also measured
39.8 | 20 | COc1ccc(S(=O)(=O)NC(=O)N2CCC(N3CCC(Oc4ccc(Cl)c(Cl)c4)CC3)CC2)cc1 | bioavailability [7]: 4%
501 | 15.8 | O=C(O)CCNc1ccccc1C(=O)N1CCC(N2CCC(Oc3ccc(Cl)c(Cl)c3)CC2)CC1 | 
7.94 | 20 | O=C(NS(=O)(=O)c1ccc(Cl)cc1)N1CCC(N2CCC(Oc3ccc(Cl)c(Cl)c3)CC2)CC1 | 
50.1 | 7.94 | CS(=O)(=O)c1cccc(C(=O)N2CCC(N3CCC(Oc4ccc(Cl)c(Cl)c4)CC3)CC2)c1 | bioavailability [9]: 50%; solubility [10]: 0.017 µM (≈ 8.7 ng/mL); half-life [4]: 6.9 h
251 | 100 | O=C(O)COc1cccc(C(=O)N2CCC(N3CCC(Oc4ccc(Cl)c(Cl)c4)CC3)CC2)c1 | inhibition at 10 µM [11]: 15%
200 | 126 | O=C(O)c1cccc(C(=O)N2CCC(N3CCC(Oc4ccc(Cl)c(Cl)c4)CC3)CC2)c1 | IC50 [3]: > 10000 nM
100 | 2.51 | Cc1ccc(S(=O)(=O)N(C)C(=O)N2CCC(N3CCC(Oc4ccc(Cl)c(Cl)c4)CC3)CC2)cc1 | IC50 [8]: 316 nM
251 | 25.1 | O=C(O)c1ccccc1C(=O)N1CCC(N2CCC(Oc3ccc(Cl)c(Cl)c3)CC2)CC1 | 
31.6 | 50.1 | O=C(NS(=O)(=O)c1ccc(F)cc1)N1CCC(N2CCC(Oc3ccc(Cl)c(Cl)c3)CC2)CC1 | 
316 | 15.8 | O=C(c1ccc(-c2nc(=O)o[nH]2)cc1)N1CCC(N2CCC(Oc3ccc(Cl)c(Cl)c3)CC2)CC1 | 
10 | 25.1 | O=C(c1c[nH]c(=O)c2ccccc12)N1CCC(N2CCC(Oc3ccc(Cl)c(Cl)c3)CC2)CC1 | bioavailability [9]: 50%; half-life [4]: 4.2 h
200 | 31.6 | O=C(c1ccc(-c2nn[nH]n2)cc1)N1CCC(N2CCC(Oc3ccc(Cl)c(Cl)c3)CC2)CC1 | 

Second part, the molecule before the results:

SMILES | Ki [2] [nM] | Ki [5] [nM] | also measured
Cc1ccc(S(=O)(=O)NC(=O)N2CCC(N3CCC(Oc4ccc(Cl)cc4C)CC3)CC2)cc1 | 7.94 | 25.1 | Vd [1]: 1.4 L/kg; IC50 [3]: > 10000 nM; half-life [4]: 0.9 h; clearance [6]: 27 mL/min/kg; bioavailability [7]: 6%
Cc1c(Cl)ccc(OC2CCN(C3CCN(C(=O)NS(=O)(=O)c4ccc(N(C)C)cc4)CC3)CC2)c1Cl | 3.16 |  | Vd [1]: 2.3 L/kg; IC50 [8]: > 20000 nM; bioavailability [7]: 82%
Cc1ccccc1S(=O)(=O)NC(=O)N1CCC(N2CCC(Oc3ccc(Cl)c(Cl)c3)CC2)CC1 | 20 | 50.1 | Vd [1]: 2.7 L/kg; IC50 [3]: > 10000 nM; bioavailability [7]: 8%
CN(C)c1ccccc1S(=O)(=O)NC(=O)N1CCC(N2CCC(Oc3ccc(Cl)c(Cl)c3)CC2)CC1 | 31.6 | 25.1 | 
Cc1c(Cl)ccc(OC2CCN(C3CCN(C(=O)c4cccc(S(C)(=O)=O)c4)CC3)CC2)c1Cl | 5.01 | 25.1 | 
Cc1ccc(C(=O)N2CCC(N3CC[C@@H](Oc4ccc(Cl)c(C)c4Cl)C[C@H]3C(=O)O)CC2)cc1 | 2510 | > 5010 | 
CS(=O)(=O)c1cccc(C(=O)N2CC[C@@H](N3CCC(Oc4ccc(Cl)c(Cl)c4)CC3)[C@H](C(=O)O)C2)c1 | 398 | 200 | 
O=C(NS(=O)(=O)Cc1ccccc1)N1CCC(N2CCC(Oc3ccc(Cl)c(Cl)c3)CC2)CC1 | 158 | 50.1 | 
O=C(O)CCCS(=O)(=O)c1cccc(C(=O)N2CCC(N3CCC(Oc4ccc(Cl)c(Cl)c4)CC3)CC2)c1 | 79.4 | 79.4 | 
O=C(NS(=O)(=O)N1CCC(N2CCC(Oc3ccc(Cl)c(Cl)c3)CC2)CC1)c1ccccc1 | 79.4 | 100 | Vd [1]: 0.5 L/kg; bioavailability [7]: 100%
Cc1ccc(S(=O)(=O)NC(=O)N2CCC(N3CCC(Oc4ccc(Cl)cc4)CC3)CC2)cc1 | 126 | 126 | 
Cc1ccc(S(=O)(=O)NC(=O)N2CCC(N3CCC(Oc4ccc(Cl)c(Cl)c4)CC3)CC2)cc1 |  |  | bioavailability [12]: 19%; Vd [1]: 2.7 L/kg; bioavailability [13]: 44%; half-life [4]: 2.7 h; clearance [6]: 20 mL/min/kg; bioavailability [7]: 18%
N#Cc1cccc(S(=O)(=O)NC(=O)N2CCC(N3CCC(Oc4ccc(Cl)c(Cl)c4)CC3)CC2)c1 | 100 | 20 | 
Cc1ccc(C(=O)N2CCC(N3CC[C@H](Oc4ccc(Cl)c(C)c4Cl)C[C@@H]3C(=O)O)CC2)cc1 | 631 | > 6310 | 
COc1cccc(C(=O)NCCN2CCC(Oc3ccc(Cl)c(Cl)c3)CC2)c1 | 100 |  | half-life [4]: 1.8 h
Cc1ccc(S(=O)(=O)NC(=O)N2CCC(N3CCC(Oc4ccc(Cl)cc4Cl)CC3)CC2)cc1 | 25.1 | 15.8 | 
O=C(NS(=O)(=O)c1ccccc1)N1CCC(N2CCC(Oc3ccc(Cl)c(Cl)c3)CC2)CC1 | 15.8 | 31.6 | IC50 [3]: 10000 nM
Cc1ccc(S(=O)(=O)[N-]C(=O)N2CCC(N3CCC(Oc4ccc(Cl)c(Cl)c4)CC3)CC2)cc1.[Na+] |  |  | bioavailability [12]: 97%; solubility [10]: 0.26 µM; bioavailability [7]: 15%
Cc1c(Cl)ccc(OC2CCN(C3CCN(S(=O)(=O)NC(=O)c4ccccc4)CC3)CC2)c1Cl | 12.6 | 25.1 | Vd [1]: 0.9 L/kg; IC50 [3]: 3980 nM; half-life [4]: 1.6 h; clearance [6]: 17 mL/min/kg; bioavailability [7]: 18%
Cc1cccc(S(=O)(=O)NC(=O)N2CCC(N3CCC(Oc4ccc(Cl)c(Cl)c4)CC3)CC2)c1 | 126 | 31.6 | 
COc1ccccc1S(=O)(=O)NC(=O)N1CCC(N2CCC(Oc3ccc(Cl)c(Cl)c3)CC2)CC1 | 25.1 | 20 | 
Cc1ccc(S(=O)(=O)NC(=O)N2CCC(N3CCC(Oc4ccc(F)c(F)c4)CC3)CC2)cc1 | 631 | 1000 | 
CN(C)c1ccc(S(=O)(=O)NC(=O)N2CCC(N3CCC(Oc4ccc(Cl)c(Cl)c4)CC3)CC2)cc1 | 50.1 | 20 | 
O=C(O)CCCCn1nnc(-c2ccc(C(=O)N3CCC(N4CCC(Oc5ccc(Cl)c(Cl)c5)CC4)CC3)cc2)n1 | 398 | 39.8 | 
Cc1ccc(S(=O)(=O)NC(=O)N2CCC(N3CCC(Oc4ccc(Cl)c(C)c4Cl)CC3)CC2)cc1 | 0.631 | 20 | 
COc1ccc(C(=O)NCCN2CCN(Cc3ccc(Cl)c(Cl)c3)CC2)cc1Cl | 5010 |  | 
O=C(NS(=O)(=O)c1cccc(C(F)(F)F)c1)N1CCC(N2CCC(Oc3ccc(Cl)c(Cl)c3)CC2)CC1 | 31.6 | 39.8 | 
O=C(NS(=O)(=O)c1ccccc1Cl)N1CCC(N2CCC(Oc3ccc(Cl)c(Cl)c3)CC2)CC1 | 5.01 | 50.1 | 
O=C(NS(=O)(=O)c1cccc(Cl)c1)N1CCC(N2CCC(Oc3ccc(Cl)c(Cl)c3)CC2)CC1 | 6.31 | 7.94 | 
